Results reported in ChEMBL document CHEMBL1153459, “Tetrahydropyridine derivatives with inhibitory activity on the production of proinflammatory cytokines: part 1” (Bioorg Med Chem Lett, 2009).

Assays:
Blood = assay: Inhibition of LPS-induced TNFalpha production in human whole blood by immunoassay; assay type: functional, tissue-based
How it was run: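 Human whole blood from consenting volunteers, 988 µL aliquots, was mixed with compound in DMSO and LPS at a final 10 µg/mL, then incubated 6 h at 37 °C. Samples were chilled and spun, and plasma TNFα was measured by immunoassay. Percent inhibition was taken relative to LPS control after subtracting the unstimulated negative control. IC50 from N = 3–4.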

Mus musculus [1] = assay: Inhibition of LPS-induced TNFalpha production in mouse at 20 mg/kg, po after 1 hr by ELISA; assay type: functional
How it was run: (§1)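 Mice were fasted overnight with water allowed. Compound was given orally as a suspension in 0.5% CMC at 10 mL/kg. After 30 min, LPS in saline was injected iv at 0.45 mg/10 mL/kg. Heparinized vena cava blood was drawn 1 h later and plasma TNFα measured by ELISA. Percent inhibition was taken versus vehicle/LPS control after subtracting normal mice. N = 5.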

Mus musculus [2] = assay: Inhibition of LPS-induced TNFalpha production in orally dosed mouse after 1 hr by ELISA; assay type: functional; settings: po, read-out: ID50 (the source's name)
How it was run: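 Mice fasted overnight (water allowed), then given compound orally as a suspension in 0.5% CMC at 10 mL/kg; controls received vehicle alone. 30 min later LPS in saline was injected i.v. at 0.45 mg/10 mL/kg; normal mice got saline. After 1 h, heparinised vena cava blood was spun and plasma TNFα measured by ELISA. % inhibition was taken against normal and control mice; ID50 derived. N = 5.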

Mus musculus [3] = assay: Inhibition of LPS-induced TNFalpha production in mouse at 50 mg/kg, po after 1 hr by ELISA; assay type: functional; how it was run: as §1

| SMILES | IC50 (Blood) | further results |
| --- | --- | --- |
| NCc1c[nH]c(-c2ccc(F)cc2)c1-c1ccncc1 | > 30 µM |  |
| Fc1ccc(-c2[nH]cc(CCCN3CCCCC3)c2-c2ccncc2)cc1 | 28.4 µM |  |
| OC1(c2c[nH]c(-c3ccc(F)cc3)c2-c2ccncc2)CCNCC1 | > 30 µM | inhibition in vivo at 20 mg/kg (Mus musculus [1]): -2.7% |
| Fc1ccc(-c2[nH]cc(C3=CCNCC3)c2-c2ccncc2)cc1 | 1.86 µM | ED50 (Mus musculus [2]): 5.98 mg/kg |
| Fc1ccc(-c2[nH]cc(CCCN3CCOCC3)c2-c2ccncc2)cc1 | > 30 µM |  |
| Fc1ccc(-c2[nH]cc(CCCN3CCN(Cc4ccccc4)CC3)c2-c2ccncc2)cc1 | > 30 µM |  |
| CC(=O)NCCCc1c[nH]c(-c2ccc(F)cc2)c1-c1ccncc1 | > 30 µM |  |
| Fc1ccc(-c2[nH]cc(C3CCNCC3)c2-c2ccncc2)cc1 | 2.98 µM | ED50 (Mus musculus [2]): 17.9 mg/kg |
| CNCCCc1c[nH]c(-c2ccc(F)cc2)c1-c1ccncc1 | 14.7 µM |  |
| NCCCc1c[nH]c(-c2ccc(F)cc2)c1-c1ccncc1 | 4.76 µM |  |
| CN1CCN(CCCc2c[nH]c(-c3ccc(F)cc3)c2-c2ccncc2)CC1 | > 30 µM |  |
| Fc1ccc(-c2[nH]cc(CCCN3CCNCC3)c2-c2ccncc2)cc1 | > 30 µM |  |
| Fc1ccc(-c2[nH]cc(CCCN3CCSCC3)c2-c2ccncc2)cc1 | > 30 µM |  |
| NCCCCc1c[nH]c(-c2ccc(F)cc2)c1-c1ccncc1 | 13.8 µM |  |
| CN(C)CCCc1c[nH]c(-c2ccc(F)cc2)c1-c1ccncc1 | 22.4 µM |  |
| Fc1ccc(-c2[nH]cc(-c3ccncc3)c2-c2ccncc2)cc1 | > 30 µM | inhibition in vivo at 50 mg/kg (Mus musculus [3]): 24.5% |
| C[S+]([O-])c1ccc(-c2nc(-c3ccc(F)cc3)c(-c3ccncc3)[nH]2)cc1 (configuration not stated) [SB-203580] | 6.4 µM | ED50 (Mus musculus [2]): 27.9 mg/kg |
